One assay relates to ACE. The settings on record: cited from earlier work.
For the next assay, the target named is T1, ACE (from rabbit lung) (Oryctolagus cuniculus, UniProt P12822).
T1 sequence (P12822 34-1310): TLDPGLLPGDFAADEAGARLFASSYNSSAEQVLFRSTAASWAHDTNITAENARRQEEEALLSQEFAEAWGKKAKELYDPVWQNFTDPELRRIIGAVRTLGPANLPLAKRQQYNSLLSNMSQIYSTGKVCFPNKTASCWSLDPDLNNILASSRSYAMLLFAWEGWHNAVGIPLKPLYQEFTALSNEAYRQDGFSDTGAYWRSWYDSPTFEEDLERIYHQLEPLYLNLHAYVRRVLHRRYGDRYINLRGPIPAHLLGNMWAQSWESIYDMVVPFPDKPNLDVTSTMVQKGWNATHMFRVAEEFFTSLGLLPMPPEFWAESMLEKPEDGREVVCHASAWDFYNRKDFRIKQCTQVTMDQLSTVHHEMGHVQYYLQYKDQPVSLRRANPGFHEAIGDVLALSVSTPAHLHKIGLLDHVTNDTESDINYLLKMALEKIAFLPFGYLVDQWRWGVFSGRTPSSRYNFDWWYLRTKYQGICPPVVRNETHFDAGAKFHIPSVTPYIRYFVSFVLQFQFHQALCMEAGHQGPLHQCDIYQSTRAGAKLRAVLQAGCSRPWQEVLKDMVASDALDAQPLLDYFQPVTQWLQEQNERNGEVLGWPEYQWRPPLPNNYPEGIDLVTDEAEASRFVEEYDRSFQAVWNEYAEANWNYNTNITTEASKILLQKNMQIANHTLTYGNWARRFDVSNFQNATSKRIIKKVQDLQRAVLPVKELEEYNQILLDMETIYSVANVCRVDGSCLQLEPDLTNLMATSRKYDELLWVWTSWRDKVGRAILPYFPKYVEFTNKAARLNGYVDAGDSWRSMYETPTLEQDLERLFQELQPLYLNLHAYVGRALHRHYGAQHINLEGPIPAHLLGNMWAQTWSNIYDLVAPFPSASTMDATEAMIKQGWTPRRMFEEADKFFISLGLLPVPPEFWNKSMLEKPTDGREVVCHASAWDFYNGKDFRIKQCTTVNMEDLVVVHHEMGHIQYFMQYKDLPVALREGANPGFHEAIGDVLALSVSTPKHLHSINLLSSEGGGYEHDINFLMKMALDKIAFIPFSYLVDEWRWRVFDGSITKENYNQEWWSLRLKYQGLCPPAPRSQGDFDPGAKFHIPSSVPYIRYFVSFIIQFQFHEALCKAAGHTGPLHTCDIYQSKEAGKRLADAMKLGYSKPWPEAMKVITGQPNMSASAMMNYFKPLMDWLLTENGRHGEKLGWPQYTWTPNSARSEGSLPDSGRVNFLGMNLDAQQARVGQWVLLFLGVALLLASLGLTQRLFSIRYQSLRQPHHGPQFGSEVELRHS
Description: ACE-inhibitory activity. It is filed as biochemical. The method in brief: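 Rabbit-lung ACE with HHL substrate. Hippuric acid is extracted into ethyl acetate (vortex 5 s, 14100g for 5 min). The upper organic phase is dried in a vacuum oven at 80 °C for 1 h, redissolved in distilled water, and read at 228 nm. Experiments repeated at least three times; mean values used.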

For assay [1] the following is noted: cited from earlier work.
The test system of assay [2] is ET-1 in vascular endothelial cells. To be noted: cited from earlier work.

Where two headings read alike, the source gives them in different places. Ends that are not written are not given here.

For the substance EVSQGRP, the ACE inhibition pattern result in the assay on ACE is given as “mixed-mode inhibition patterns”.
On to “KAQYPYV [KAQYPYV, Lys-Ala-Gln-Tyr-Pro-Tyr-Val]”, for which the IC50 on ACE (from rabbit lung) stood at 37.1 µM. In other words, the double-digit micromolar range.
For the substance Leu-Ala-Arg-Leu, in assay [1] (at 0.1 mg mL^-1, tilapia gelatin peptide), the “Fe2+ chelating ability” value is given as 46.53%.
Turning to SAAVGSP, the ACE inhibition pattern result with ACE is on record as “mixed-mode inhibition patterns”.
As for Val-Ile-Glu-Pro-Arg, the “Effect on ET-1 expression in vascular endothelial cells” value (“Effect on ET-1 expression” below) in assay [2] is “inhibiting the expression of ET-1”.
Consider Val-Phe-Tyr, for which the “Effect on ET-1 expression” value in assay [2] was “inhibiting the expression of ET-1”.
Turning to Val-Val-Leu-Tyr-Lys [VVLYK], the “Effect on ET-1 expression” value in assay [2] is listed as “inhibiting the expression of ET-1”. For the same substance, the ACE inhibition pattern entry in the assay on ACE was “mixed-mode inhibition patterns”.
On to YYIVS, for which the “Fe2+ chelating ability” value in assay [1] (at 3 mg mL^-1, sweet potato protein peptide) is 59.74%.

As usually defined, the IC50 is the concentration that inhibits the measured activity by half. Higher therefore signals weaker potency in that assay.

Values taken from publication PMC9060905 (RSC Advances, 2019).
